Converted amounts (≈) assume the structure as drawn.
What was measured:
Staphylococcus aureus = assay: Antibacterial activity against Staphylococcus aureus ATCC 29213 after 18 hrs by broth microdilution method; format: functional; conditions: ATCC 29213, 18 h
Outline: (§1)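 Broth microdilution. Pre-cultures were grown 16 h on a rotary shaker: the bacteria at 37 °C and C. albicans at 28 °C. Each was adjusted with sterile medium to OD600 0.04–0.06, diluted a further 10-fold, and dispensed to plates. Compounds were serially diluted from 64 to 0.125 μg/mL in duplicate. OD600 was read after 18 h. MIC was the lowest concentration completely inhibiting visible growth, taken from two independent experiments.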

NCI-H460 = assay: Cytotoxicity against human NCI-H460 cells by SRB assay; format: functional, cell-based
Outline: (§2)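 Sulforhodamine B assay following a previously described protocol, run on three human tumour lines: MCF-7 (breast adenocarcinoma), NCI-H460 (non-small-cell lung cancer) and SF-268 (glioma). Activity was reported as IC50.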

MCF7 = assay: Cytotoxicity against human MCF7 cells by SRB assay; format: functional, cell-based; outline: as §2
SF-268 = assay: Cytotoxicity against human SF268 cells by SRB assay; format: functional, cell-based; outline: as §2
Escherichia coli = assay: Antibacterial activity against Escherichia coli ATCC 25922 after 18 hrs by broth microdilution method; format: functional; conditions: ATCC 25922, 18 h; outline: as §1
Bacillus thuringiensis = assay: Antibacterial activity against Bacillus thuringiensis SCSIO BT01 after 18 hrs by broth microdilution method; format: functional; conditions: SCSIO BT01, 18 h; outline: as §1
Candida albicans = assay: Antifungal activity against Candida albicans ATCC 10231 after 18 hrs by broth microdilution method; format: functional; conditions: ATCC 10231, 18 h; outline: as §1
Bacillus subtilis = assay: Antibacterial activity against Bacillus subtilis SCSIO BS01 after 18 hrs by broth microdilution method; format: functional; conditions: SCSIO BS01, 18 h; outline: as §1

| MIC (Staphylococcus aureus) [µg/mL] | MIC (Escherichia coli) [µg/mL] | MIC (Bacillus thuringiensis) [µg/mL] | MIC (Candida albicans) [µg/mL] | MIC (Bacillus subtilis) [µg/mL] | SMILES | IC50 (NCI-H460) [µM] | IC50 (MCF7) [µM] | IC50 (SF-268) [µM] |
| --- | --- | --- | --- | --- | --- | --- | --- | --- |
| 32 (≈ 94.6 µM) | > 64 | > 64 | > 64 | > 64 | CO[C@@H]1c2c(cc(O)c3c2C(=O)c2cccc(O)c2-3)C(=O)[C@@]2(C)O[C@@H]12 [FLUOSTATIN F] | > 100 | > 100 | > 100 |
| > 64 | > 64 | > 64 | > 64 | > 64 | CC(C)C(=O)O[C@@H]1c2c(cc(O)c3c2C(=O)c2cccc(O)c2-3)C(=O)[C@@]2(C)O[C@@H]12 [FLUOSTATIN D] | > 100 | > 100 | > 100 |
| > 64 | > 64 | > 64 | > 64 | > 64 | CC(C)C(=O)O[C@@H]1c2c(cc(O)c3c2C(=O)c2cccc(O)c2-3)C(=O)[C@H](C)[C@H]1O [FLUOSTATIN I] | > 100 | > 100 | > 100 |
| 1 (≈ 2.96 µM) | 16 (≈ 47.3 µM) | 8 (≈ 23.6 µM) | > 64 | 16 (≈ 47.3 µM) | C[C@]1(O)CC(=O)c2c(cc(O)c3c2C(=O)c2cccc(O)c2C3=O)C1 [RABELOMYCIN] | 9.91 | 4.28 | 5.54 |
| 0.25 (≈ 0.819 µM) | 32 (≈ 105 µM) | 4 (≈ 13.1 µM) | > 64 | 64 (≈ 210 µM) | Cc1cc(O)c2c3c(ncc2c1)C(=O)c1c(O)cccc1C3=O [PHENANTHROVIRIDONE] | 2.18 | 0.17 | 0.09 |
| > 64 | > 64 | > 64 | > 64 | > 64 | C[C@]1(O)C=Cc2c(cc(O)c3c2C(=O)c2cccc(O)c2-3)C1=O [FLUOSTATIN K] | > 100 | > 100 | > 100 |
| 16 (≈ 49.3 µM) | > 64 | > 64 | > 64 | > 64 | C[C@]12O[C@H]1[C@H](O)c1c(cc(O)c3c1C(=O)c1cccc(O)c1-3)C2=O [FLUOSTATINS C] | > 100 | > 100 | > 100 |
| > 64 | > 64 | > 64 | > 64 | > 64 | CCC(C)C(=O)O[C@@H]1c2c(cc(O)c3c2C(=O)c2cccc(O)c2-3)C(=O)[C@@]2(C)O[C@@H]12 (some centres not stated) [FLUOSTATIN J] | > 100 | > 100 | > 100 |
| > 64 | > 64 | > 64 | > 64 | > 64 | C[C@]1(Cl)C(=O)c2cc(O)c3c(c2[C@@H](O)[C@@H]1O)C(=O)c1cccc(O)c1-3 [FLUOSTATIN E] | > 100 | > 100 | > 100 |

From ChEMBL document CHEMBL2163340, “Fluostatins I-K from the South China Sea-derived micromonospora rosaria SCSIO N160” (J Nat Prod, 2012)
